Active and inactive are the calls of the source. The rule behind the calls is not given here.
Key:
Type in all cases: cell-based
[1] = molecular target: T1, Protein cereblon/Induced myeloid leukemia cell differentiation protein Mcl-1 (Homo sapiens, UniProt Q07820+Q96SW2); test: Induction of CRBN-mediated Mcl-1 degradation in human HeLa cells assessed as relative abundance at 10 uM after 12 hrs by Western blot analysis (reference value: 1)
Target sequence in this assay (Q07820 whole entry, looked up): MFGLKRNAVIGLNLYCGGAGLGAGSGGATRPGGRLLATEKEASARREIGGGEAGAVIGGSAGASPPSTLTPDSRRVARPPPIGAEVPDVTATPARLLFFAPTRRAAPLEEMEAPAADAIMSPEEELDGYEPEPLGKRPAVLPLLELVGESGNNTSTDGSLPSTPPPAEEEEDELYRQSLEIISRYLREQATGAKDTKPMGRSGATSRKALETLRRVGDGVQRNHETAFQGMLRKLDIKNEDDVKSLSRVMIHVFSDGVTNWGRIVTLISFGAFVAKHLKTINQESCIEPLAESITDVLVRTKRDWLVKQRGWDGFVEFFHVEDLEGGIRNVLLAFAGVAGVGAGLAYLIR
Target sequence in this assay (Q96SW2 whole entry, looked up): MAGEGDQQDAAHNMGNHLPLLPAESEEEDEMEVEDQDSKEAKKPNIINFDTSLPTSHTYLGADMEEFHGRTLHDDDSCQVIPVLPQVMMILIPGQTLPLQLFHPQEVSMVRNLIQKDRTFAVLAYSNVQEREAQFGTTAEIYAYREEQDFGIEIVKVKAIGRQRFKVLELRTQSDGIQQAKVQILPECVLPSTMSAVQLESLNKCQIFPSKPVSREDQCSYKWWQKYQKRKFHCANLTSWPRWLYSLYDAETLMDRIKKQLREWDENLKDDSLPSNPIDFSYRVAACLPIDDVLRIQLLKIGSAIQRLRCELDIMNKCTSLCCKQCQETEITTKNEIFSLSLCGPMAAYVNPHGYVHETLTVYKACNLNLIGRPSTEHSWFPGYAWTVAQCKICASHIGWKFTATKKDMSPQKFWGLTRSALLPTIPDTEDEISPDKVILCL

[2] = molecular target: T1, Protein cereblon/Induced myeloid leukemia cell differentiation protein Mcl-1; test: Induction of CRBN-mediated Mcl-1 degradation in human HeLa cells assessed as relative abundance at 1 uM after 12 hrs by Western blot analysis (reference value: 1)
Target sequence in this assay (Q07820 whole entry, looked up): as the sequence (Q07820 whole entry, looked up) above
Target sequence in this assay (Q96SW2 whole entry, looked up): as the sequence (Q96SW2 whole entry, looked up) above

[3] = molecular target: T2, Protein cereblon/Apoptosis regulator Bcl-2 (Homo sapiens, UniProt P10415+Q96SW2); test: Induction of CRBN-mediated Bcl-2 degradation in human HeLa cells assessed as relative abundance at 10 uM after 12 hrs by Western blot analysis (reference value: 1)
T2 sequence (P10415 whole entry, looked up): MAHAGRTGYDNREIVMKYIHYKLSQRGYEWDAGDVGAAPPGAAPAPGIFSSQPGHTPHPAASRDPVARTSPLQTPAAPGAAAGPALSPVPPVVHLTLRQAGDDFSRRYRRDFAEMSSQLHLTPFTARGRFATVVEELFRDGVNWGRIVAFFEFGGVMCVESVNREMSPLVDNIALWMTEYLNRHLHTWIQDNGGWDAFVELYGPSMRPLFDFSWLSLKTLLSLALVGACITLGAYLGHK
T2 sequence (Q96SW2 whole entry, looked up): as the sequence (Q96SW2 whole entry, looked up) above

[4] = molecular target: T2, Protein cereblon/Apoptosis regulator Bcl-2; test: Induction of CRBN-mediated Bcl-2 degradation in human HeLa cells assessed as relative abundance at 1 uM after 12 hrs by Western blot analysis (reference value: 1)
[5] = molecular target: T2, Protein cereblon/Apoptosis regulator Bcl-2; test: Induction of CRBN-mediated Bcl-2 degradation in human HeLa cells assessed as relative abundance at 3 uM after 12 hrs by Western blot analysis (reference value: 1)
[6] = molecular target: T2, Protein cereblon/Apoptosis regulator Bcl-2; test: Induction of CRBN-mediated Bcl-2 degradation in human HeLa cells assessed as relative abundance at 0.3 uM after 12 hrs by Western blot analysis (reference value: 1)
[7] = molecular target: T1, Protein cereblon/Induced myeloid leukemia cell differentiation protein Mcl-1; test: Induction of CRBN-mediated Mcl-1 degradation in human HeLa cells assessed as relative abundance at 0.1 uM after 12 hrs by Western blot analysis (reference value: 1)
Target sequence in this assay (Q07820 whole entry, looked up): as the sequence (Q07820 whole entry, looked up) above
Target sequence in this assay (Q96SW2 whole entry, looked up): as the sequence (Q96SW2 whole entry, looked up) above

[8] = molecular target: T2, Protein cereblon/Apoptosis regulator Bcl-2; test: Induction of CRBN-mediated Bcl-2 degradation in human HeLa cells assessed as relative abundance at 0.1 uM after 12 hrs by Western blot analysis (reference value: 1)
[9] = molecular target: T1, Protein cereblon/Induced myeloid leukemia cell differentiation protein Mcl-1; test: Induction of CRBN-mediated Mcl-1 degradation in human HeLa cells assessed as relative abundance at 0.3 uM after 12 hrs by Western blot analysis (reference value: 1)
Target sequence in this assay (Q07820 whole entry, looked up): as the sequence (Q07820 whole entry, looked up) above
Target sequence in this assay (Q96SW2 whole entry, looked up): as the sequence (Q96SW2 whole entry, looked up) above

[10] = molecular target: T1, Protein cereblon/Induced myeloid leukemia cell differentiation protein Mcl-1; test: Induction of CRBN-mediated Mcl-1 degradation in human HeLa cells assessed as relative abundance at 3 uM after 12 hrs by Western blot analysis (reference value: 1)
Target sequence in this assay (Q07820 whole entry, looked up): as the sequence (Q07820 whole entry, looked up) above
Target sequence in this assay (Q96SW2 whole entry, looked up): as the sequence (Q96SW2 whole entry, looked up) above

[11] = molecular target: T1, Protein cereblon/Induced myeloid leukemia cell differentiation protein Mcl-1; test: Induction of CRBN-mediated Mcl-1 degradation in human HeLa cells assessed as relative abundance at 10 uM measured at 2 hrs by Western blot analysis (reference value: 1)
In short: (§1)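 HeLa cells in DMEM with 10% FBS, exposed to 10 µM compound over a 0–24 h time course. Mcl-1 and Bcl-2 detected by immunoblot (NP-40 lysis, BCA-equalized SDS-PAGE, PVDF, ECL) and quantified relative to DMSO control; mean ± s.d., n=3 independent samples.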
Target sequence in this assay (Q07820 whole entry, looked up): as the sequence (Q07820 whole entry, looked up) above
Target sequence in this assay (Q96SW2 whole entry, looked up): as the sequence (Q96SW2 whole entry, looked up) above

[12] = molecular target: T1, Protein cereblon/Induced myeloid leukemia cell differentiation protein Mcl-1; test: Induction of CRBN-mediated Mcl-1 degradation in human HeLa cells assessed as relative abundance at 10 uM measured at 4 hrs by Western blot analysis (reference value: 1); in short: as §1
[13] = molecular target: T1, Protein cereblon/Induced myeloid leukemia cell differentiation protein Mcl-1; test: Induction of CRBN-mediated Mcl-1 degradation in human HeLa cells assessed as relative abundance at 10 uM measured at 8 hrs by Western blot analysis (reference value: 1); in short: as §1
[14] = molecular target: T2, Protein cereblon/Apoptosis regulator Bcl-2; test: Induction of CRBN-mediated Bcl-2 degradation in human HeLa cells assessed as relative abundance at 10 uM measured at 20 hrs by Western blot analysis (reference value: 1); in short: as §1
[15] = molecular target: T1, Protein cereblon/Induced myeloid leukemia cell differentiation protein Mcl-1; test: Induction of CRBN-mediated Mcl-1 degradation in human HeLa cells assessed as relative abundance at 10 uM measured at 16 hrs by Western blot analysis (reference value: 1); in short: as §1
[16] = molecular target: T1, Protein cereblon/Induced myeloid leukemia cell differentiation protein Mcl-1; test: Induction of CRBN-mediated Mcl-1 degradation in human HeLa cells assessed as relative abundance at 10 uM measured at 20 hrs by Western blot analysis (reference value: 1); in short: as §1
[17] = molecular target: T1, Protein cereblon/Induced myeloid leukemia cell differentiation protein Mcl-1; test: Induction of CRBN-mediated Mcl-1 degradation in human HeLa cells assessed as relative abundance at 10 uM measured at 24 hrs by Western blot analysis (reference value: 1); in short: as §1
[18] = molecular target: T2, Protein cereblon/Apoptosis regulator Bcl-2; test: Induction of CRBN-mediated Bcl-2 degradation in human HeLa cells assessed as relative abundance at 10 uM measured at 2 hrs by Western blot analysis (reference value: 1); in short: as §1
[19] = molecular target: T2, Protein cereblon/Apoptosis regulator Bcl-2; test: Induction of CRBN-mediated Bcl-2 degradation in human HeLa cells assessed as relative abundance at 10 uM measured at 4 hrs by Western blot analysis (reference value: 1); in short: as §1
[20] = molecular target: T2, Protein cereblon/Apoptosis regulator Bcl-2; test: Induction of CRBN-mediated Bcl-2 degradation in human HeLa cells assessed as relative abundance at 10 uM measured at 8 hrs by Western blot analysis (reference value: 1); in short: as §1
[21] = molecular target: T2, Protein cereblon/Apoptosis regulator Bcl-2; test: Induction of CRBN-mediated Bcl-2 degradation in human HeLa cells assessed as relative abundance at 10 uM measured at 16 hrs by Western blot analysis (reference value: 1); in short: as §1
[22] = molecular target: T2, Protein cereblon/Apoptosis regulator Bcl-2; test: Induction of CRBN-mediated Bcl-2 degradation in human HeLa cells assessed as relative abundance at 10 uM measured at 24 hrs by Western blot analysis (reference value: 1); in short: as §1
[23] = molecular target: T1, Protein cereblon/Induced myeloid leukemia cell differentiation protein Mcl-1; test: Induction of CRBN-mediated Mcl-1 degradation in human HeLa cells at 10 uM measured at 24 hrs by Western blot analysis relative to control; in short: as §1
[24] = molecular target: T1, Protein cereblon/Induced myeloid leukemia cell differentiation protein Mcl-1; test: Induction of CRBN-mediated Mcl-1 degradation in human HeLa cells assessed as Mcl-1 removal activity measured at 12 hrs by Western blot analysis
Target sequence in this assay (Q07820 whole entry): as the sequence (Q07820 whole entry, looked up) above
Target sequence in this assay (Q96SW2 whole entry): as the sequence (Q96SW2 whole entry, looked up) above

[25] = molecular target: T1, Protein cereblon/Induced myeloid leukemia cell differentiation protein Mcl-1; test: Induction of CRBN-mediated Mcl-1 degradation in human K562 cells incubated for 12 hrs by Western blot analysis
In short: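 K562 cells kept in RPMI1640 with 10% FBS at 37 °C, 5% CO2. After compound treatment, cells lysed in NP-40 buffer with protease inhibitors. Equal protein run on SDS-PAGE, then immunoblotted; protein levels quantified from the blots.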

[26] = molecular target: T2, Protein cereblon/Apoptosis regulator Bcl-2; test: Induction of CRBN-mediated Bcl-2 degradation in human HeLa cells by Western blot analysis

## N#CC1=C(NCCC(=O)O)c2ccc(Sc3ccc(Br)cc3)c3cccc(c23)C1=O
[1]
  fold change (FC): 0.6
[2]
  fold change (FC): 1.1
[3]
  fold change (FC): 1.1
[4]
  fold change (FC): 1.3
[5]
  fold change (FC): 1
[6]
  fold change (FC): 1.3
[7]
  fold change (FC): 1
[8]
  fold change (FC): 1.2
[9]
  fold change (FC): 1.1
[10]
  fold change (FC): 0.8
[11]
  fold change (FC): 1
[12]
  fold change (FC): 1
[13]
  fold change (FC): 0.9
[14]
  fold change (FC): 1.1
[15]
  fold change (FC): 0.5
[16]
  fold change (FC): 0.3
[17]
  fold change (FC): 0.2
[18]
  fold change (FC): 1.1
[19]
  fold change (FC): 1.2
[20]
  fold change (FC): 1.3
[21]
  fold change (FC): 1
[22]
  fold change (FC): 1.1
[23]
  Activity: 80%
[24]
  DC50: 3.6 µM
[25]
  Activity: Active

## CN1C(=O)CCC(N2C(=O)c3cccc(NCCOCCOCCNC(=O)CCCCC(=O)NCCN4C(=O)c5cccc6c(Sc7ccc(Br)cc7)ccc(c56)C4=O)c3C2=O)C1=O (stereo unspecified)
[26]
  Activity: inactive

Reference: ChEMBL document CHEMBL4321796, “Proteolysis Targeting Chimeras for the Selective Degradation of Mcl-1/Bcl-2 Derived from Nonselective Target Binding Ligands” (J Med Chem, 2019)
